Assay results as given in PubChem BioAssay AID1296 (Columbia University Molecular Screening Center, 2008).
The whole screen tested about 130,000 compounds, of which about 1,000 (0.77%) were called active. Inconclusive results (about 1%) are left out. This is one part of a sample in which actives are shown more often than they occur.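 The calls were made as follows: active = activation at 2 µM above a set limit, confirmed on inspection of the cell images; inconclusive = above the set limit but not confirmed on image inspection; inactive = the rest.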

Assay: activators of insulin promoter-driven GFP, primary screen, imaging, TRM-6 cells (human fetal islet line), eGFP reporter, cell count (AID 1296;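 as to activation: share of cells whose green reporter signal exceeds an intensity cutoff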;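 as to normalized cell count: cells counted after 48 h compound exposure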)
Conditions: at 2 µM; activation: stronger effect = higher value; normalized cell count: measured here: cell count (toxicity)
In short: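 Test system: TRM-6 insulin promoter–eGFP reporter cells / Quantity: 1,000 cells per well / Reagent: tamoxifen inducer, 0.75 µM, in seeding medium / Compound dosing: 2 µM final, single concentration / Schedule: overnight tamoxifen, then two-day compound incubation at 37 °C / Measured by: automated fluorescence imaging of paraformaldehyde-fixed, Hoechst-counterstained cells, green channel / Read-out: percent activation from GFP-positive cell fraction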

Question: Which activation does the source give for `CC(=O)c1c(O)n(C2CCCCCC2)c(=O)[nH]c1=O` here?
Answer: 146% (active)

Question: What about the normalized cell count of the same molecule?
Answer: 160%

Question: Which activation does the source give for `CC1=CC(=Cc2sc3ccccc3[n+]2C)C=C(C)O1` here?
Answer: 456% (active)

Question: And the normalized cell count?
Answer: 88.8%

Question: For `CCOC(=O)c1c(-c2ccccc2)oc2ccc(OC(=O)N(C)C)cc12`, which activation is on record?
Answer: -72.7% (inactive)

Question: And the normalized cell count?
Answer: 171%

Question: For `O=C(COC(=O)c1ccccc1)Nc1ccc(Cl)cc1C(=O)c1ccccc1`, which activation is on record?
Answer: -3.33% (inactive)

Question: And the normalized cell count?
Answer: 106%

Question: For `COC(=O)CN1C(=O)C2(C(C(=O)OC)=C(N)Oc3ccccc32)C2=C1CC(C)(C)CC2=O` (stereo not given), which activation is on record?
Answer: -6.67% (inactive)

Question: What about the normalized cell count of the same molecule?
Answer: 84.7%

Question: What does the source list for `Cc1ccc(N2C(=O)NC(=O)C(CCc3ccncc3)(Cc3cccc(Cl)c3Cl)C2=O)cc1` (stereo not given)?
Answer: activation: 169% (inactive); normalized cell count: 113%

Question: Which activation does the source give for `C[N+]1(C)CCOC(O)(c2ccc(-c3ccc(C4(O)C[N+](C)(C)CCO4)cc3)cc2)C1` (stereo not given) here?
Answer: -9.52% (inactive)

Question: And the normalized cell count?
Answer: 86.4%

Question: With `CCOCCc1c(O)[nH]c(=S)[nH]c1=O` as the molecule, how does the activation read?
Answer: 0% (inactive)

Question: What about the normalized cell count of the same molecule?
Answer: 137%

Question: What does the source list for `O=[N+]([O-])c1ccc(C2C3C(c4ccccc4)=NC4(CCCCC4)N32)cc1` (stereo not given)?
Answer: activation: -4.54% (inactive); normalized cell count: 112%

Question: Which results are given for `O=C(COc1ccc2ccccc2c1)N1CCN(Cc2ccncc2)CC1`?
Answer: activation: 1.82% (inactive); normalized cell count: 106%

Question: For `Cc1nn(Cc2ccccc2Cl)c(Cl)c1C(=O)OC(C(=O)NC(N)=O)C(C)C` (stereo not given), which activation is on record?
Answer: 6.67% (inactive)

Question: What about the normalized cell count of the same molecule?
Answer: 71.1%

Question: For `CC[N+]1(C)CCCC(OC(=O)C(O)(c2ccccc2)c2ccccc2)C1` (stereo not given), which activation is on record?
Answer: 295% (active)

Question: And the normalized cell count?
Answer: 82%

Question: Which activation does the source give for `CC(=O)c1c(C)n(C(C)C)c2ccc(O)cc12` here?
Answer: 269% (inactive)

Question: What about the normalized cell count of the same molecule?
Answer: 65.5%

Question: Which results are given for `CC(=O)c1ccc(OC(NC(=O)Cc2ccccc2)C(Cl)(Cl)Cl)cc1` (stereo not given)?
Answer: activation: 6.45% (inactive); normalized cell count: 137%

Question: With `O=C(CN1CCCC1=O)NCCc1ccccc1` as the molecule, how does the activation read?
Answer: -2.56% (inactive)

Question: What about the normalized cell count of the same molecule?
Answer: 176%
